An excerpt weighted towards active compounds, which were near 1.5% of everything screened.
CCR6 antagonist: antagonists of human CCR6 receptor. actives 0.49% (n = 340,000). AID 493098. inhibition, % at 20 µM. P51684. CHO-K1 CCR6 PathHunter beta-arrestin, luminescence, CCL20-stimulated;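 active = compounds whose inhibition of the agonist-driven luminescence signal at 20 µM reaches about 50%, limit read from the data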;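 note: cells stimulated with CCL20 at 14 nM final; plate controls were DMSO with CCL20 for no effect and DMSO without agonist for full effect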
CXCR6 block: inhibitors of human CXCR6 receptor; CHO-K1 PathHunter CXCR6 beta-arrestin, luminescence; O00574; AID 602244; inhibition, % at 20 µM; actives 0.36% (n = 360,000); in the data active = inhibition above about 34%, passing the limit was not always enough;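 note: antagonist mode with CXCL16 agonist at 10 nM final; 0% = 10 nM CXCL16 with DMSO and 100% = unstimulated wells without agonist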
EBI2 block: blocks human EBI2 receptor beta-arrestin signaling | P32249 | EBI2 beta-arrestin recruitment, luminescence, 7a,25-OHC stimulated | inhibition, % at 5 µM | actives 0.81% (n = 360,000); in the data active = inhibition above about 38%;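 note: enzyme fragment complementation signal reports receptor beta-arrestin coupling in cells; 0% = agonist plus DMSO wells and 100% = wells without agonist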
Target sequence (P32249 whole entry, looked up, the tested form may be a part): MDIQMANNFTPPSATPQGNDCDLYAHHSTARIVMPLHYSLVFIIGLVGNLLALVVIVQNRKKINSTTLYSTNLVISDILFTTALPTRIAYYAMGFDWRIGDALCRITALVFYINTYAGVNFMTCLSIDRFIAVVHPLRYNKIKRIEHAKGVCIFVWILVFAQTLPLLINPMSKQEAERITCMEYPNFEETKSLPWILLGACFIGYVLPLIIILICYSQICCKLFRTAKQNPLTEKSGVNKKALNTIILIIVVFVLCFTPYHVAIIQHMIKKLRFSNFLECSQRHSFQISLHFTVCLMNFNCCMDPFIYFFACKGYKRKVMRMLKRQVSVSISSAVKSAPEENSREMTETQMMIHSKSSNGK
APJ ag: APJ receptor agonism | actives 0.11% (n = 330,000) | CHO-K1 APJ PathHunter beta-arrestin, luminescence; 0% DMSO wells, 100% apelin | activation, % at 20 µM;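 active = activation more than six SD over the plate average, tested at 20 µM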;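 note: 0% = DMSO alone and 100% = apelin-13 at 10 nM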
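Material: engineered CHO-K1 APJ arrestin reporter cells; amount: 1000 CHO-K1 reporter cells seeded per well; incubation: compound stimulation 90 min at 25 °C, detection 60 min; signal: luminescent beta-gal fragment complementation, chemiluminescent substrate; read-out basis: APJ agonist activity; controls: DMSO-only wells as negative, 10 nM Apelin-13 as positive control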
APJ antagonist: APJ receptor antagonism. P35414. CHO-K1 APJ beta-arrestin complementation, luminescence. inhibition, % at 20 µM. actives 0.32% (n = 330,000);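 active = inhibition above about 40% at 20 µM, limit read from the data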;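 note: cells challenged with 10 nM apelin-13 agonist together with compound; plate controls were apelin-13 plus DMSO wells for no effect and DMSO wells lacking apelin-13 for full effect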
CXCR6 confirm: confirmation of human CXCR6 receptor antagonists. inhibition, % at 20 µM. shares compounds with CXCR6 block. actives 65% (n = 700). CHO-K1 CXCR6 PathHunter beta-arrestin, luminescence;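 active = mean inhibition over four retests above 40%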;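 note: receptor stimulated with 10 nM CXCL16 agonist; beta-galactosidase fragment complementation upon beta-arrestin recruitment to receptor; plate controls were CXCL16 plus DMSO for no effect and DMSO without CXCL16 for full effect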
* = called active by the depositor; . = no result shown.

SMILES	CCR6 antagonist	CXCR6 block	EBI2 block	APJ ag	APJ antagonist	CXCR6 confirm
O=C(O)C1CCc2sc3[nH]c(=S)n(-c4ccccc4)c(=O)c3c21 (stereo unspecified)	10.8	43.8*	7.3	-5.7	-3.8	19.5
Cc1cccc(CN2CCN(C3CN(CCc4ccccc4)S(=O)(=O)C3)CC2)c1 (stereo unspecified)	.	1.3	34.0	.	.	.
CC1=C(CC/C(C)=N/NC(N)=S)C(C)(C)CCC1	19.0	45.7*	28.9	-4.0	21.8	14.7
Cc1ccccc1OCC(=O)NCCS(=O)(=O)N1CCN(c2ccc(F)cc2)CC1	7.7	-17.5	-9.7	-2.0	-8.0	.
O=C(c1ccccc1)N(Cc1ccccc1)c1ccccn1	-13.9	0.5	1.4	-4.9	31.8	.
NS(=O)(=O)c1ccc(CNC(=O)NC23CC4CC(CC(C4)C2)C3)cc1	-1.4	61.3*	-9.7	-5.0	-15.4	2.6
Cc1ccc(NC(=O)c2ccc(Cl)c(N3C(=O)C=CC3=O)c2)cc1	.	94.4*	-8.8	3.1	-4.6	24.9
Cc1ccc(OCC(=O)NNC(=S)NC(=O)C2CC2)c(C)c1	.	45.0*	7.9	-10.2	9.3	41.3*
O=C(Nc1nnc(-c2ccco2)o1)C1CC1	0.1	4.6	-2.0	-2.7	16.4	.
COc1ccc(-c2ccc3c(c2)[C@@H]2C[C@H](N(C)C(=O)C(C)(C)C)[C@H]([C@H](C)O)C(=O)N2CC3)cc1	-3.1	7.2	15.3	.	.	.
COc1ccc(-c2nnc(SCc3nnc(-c4ccccc4)o3)n2-c2ccccc2)cc1	23.3	3.6	26.9	0.0	10.4	.
C=C(C)c1cccc(C(C)(C)NC(=O)NC(c2ccccc2)c2ccc(OC)cc2)c1 (stereo unspecified)	13.3	45.4*	-0.1	-4.1	0.6	13.0
CCc1ccc2nc(Nc3nc(COC)cc(=O)[nH]3)nc(C)c2c1	16.9	-0.7	-1.6	-0.5	13.3	.
Cc1ccc(S(=O)(=O)N(C)C[C@@H]2Oc3ncc(C#CCC(C)C)cc3C(=O)N([C@H](C)CO)C[C@H]2C)cc1	.	8.0	17.0	.	.	.
S=C(NCCN1CCOCC1)Nc1ccc(Cl)cc1	2.4	-3.7	0.9	-2.0	15.6	.
COc1cc(/C=N/NC(=O)COc2cccc(F)c2)ccc1OS(=O)(=O)c1ccc(C)cc1	17.9	5.7	24.4	1.1	-16.5	.
O=C(NCc1ccccc1)C(c1ccccc1)n1c(-c2ccccn2)nc2ccccc21 (stereo unspecified)	.	.	1.4	.	.	.
COc1ccc(CC(N)c2csc(NC(=O)Nc3ccccc3-c3ccccc3)n2)cc1 (stereo unspecified)	.	-13.7	-4.9	.	.	.
Cc1ccc([N+](=O)[O-])c(NC(=O)COC(=O)C2CC3CCCC(C2)C3=O)c1C (stereo unspecified)	5.7	1.6	-4.0	2.1	0.6	.
Cc1ccc(S(=O)(=O)c2ccc([N+](=O)[O-])cn2)cc1	.	54.9*	-6.2	2.3	26.8	73.7*
O=C(C=Cc1ccccn1)c1ccccc1O	74.0*	56.8*	-9.6	.	.	60.1*
C/C(CCC(C)C)=N\NC(=S)NCc1ccccc1	40.5	40.1*	17.3	-4.3	38.5	29.9
Cc1cccc(OCCN2C(=O)C(=O)c3cccc(C)c32)c1	-0.3	-5.4	-5.7	0.3	-2.6	.
O=[N+]([O-])c1cc2oc3c(c2c(C=NCc2ccccc2)c1O)CCCC3	46.3	43.8*	7.7	3.1	-16.3	59.4*
CC(=O)CC1c2ccccc2C=C(c2ccsc2)N1c1ccc(-c2cccs2)cc1 (stereo unspecified)	.	-17.6	4.0	.	.	.
SMILES	CCR6 antagonist	CXCR6 block	EBI2 block	APJ ag	APJ antagonist	CXCR6 confirm
CN(C)CCCN(C(=O)c1ccc(S(=O)(=O)N2CCc3ccccc32)cc1)c1nc2ccc(F)cc2s1	18.7	0.4	-0.6	2.0	-3.5	.
COc1ccc2nc(-n3c(O)c(C4=c5ccccc5=NC4=O)[nH]c3=S)sc2c1	78.1*	64.5*	1.2	.	.	51.8*
CCC(=O)OCCNc1cc(Sc2nc3ccccc3[nH]2)c2nonc2c1[N+](=O)[O-]	117.0*	101.6*	33.5	.	.	106.3*
O=C(Cn1sc2ccccc2c1=O)Nc1ccccc1	.	-4.6	-0.5	.	.	.
O=C(C[C@@H]1C=C[C@@H](NC(=O)c2cccnc2)[C@@H](CO)O1)NCc1ccncn1	.	.	-4.9	.	.	.
COc1ccc(/C=C2/CCC(CN3CCOCC3)C2=O)cc1 (stereo unspecified)	87.3*	70.4*	35.7	.	.	70.0*
CCCCc1c(Cc2ccccc2)ncn1CCc1ccccc1OC	.	38.4*	0.4	.	.	2.6
CN(C)CCN1CCN(C(c2ccnc3ccccc23)c2nnnn2-c2ccc3c(c2)OCCO3)CC1 (stereo unspecified)	.	-13.1	-4.5	.	.	.
